Compounds with a hit are over-represented: about 2.5% of the library has one in this group of screens.
SR-BI uptake up: enhances SR-BI lipid uptake from DiI-HDL; CHO ldlA[mSR-BI] cells, DiI-HDL uptake fluorescence, 3 h; 100 = double the neutral-control signal; activation, % at 12.5 µM; 320,000 compounds, 0.096% hits; AID 504775;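 active = mean replicate activation of at least 60% and every replicate at or above 60%; inconclusive = mean or all-replicate condition met, but not both; inactive = mean below 60% and not all replicates reaching 60%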;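 also: 0% = median plate neutral-control signal and 100% = twice that signal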
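System: CHO ldlA[mSR-BI] cells / Medium: HEPES-buffered (25 mM, pH 7.4) F12 plus 0.5% BSA / Probe or stimulus: labelled HDL, 10 µg/mL / Doses: single compound concentration, delivered by pin transfer / Schedule: 3 h, 37 °C / Measured by: DiI fluorescence, bottom read / Measure: cell-associated DiI fluorescence as measure of HDL uptake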
Vif imaging: HIV Vif inhibition; HEK293T cells, Vif self-association by quenched fluorescence, imaging, 24 h; inhibition, % at 7.49 µM; 340,000 compounds, 0.35% hits; in the data active = inhibition above about 50%, passing the limit was not always enough; inconclusive = no clear call, values can overlap the other calls; inactive = below about 31%
H9c2 TAG inh: inhibitors of triacylglycerol accumulation. H9c2 cells, Nile Red lipid (TAG) fluorescence; cells loaded with 200 µM oleic acid. inhibition, % at 12.5 µM. 230,000 compounds, 0.66% hits;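 active = pattern-corrected inhibition of lipid staining of at least 50% with the nuclear-stain viability signal not falling by more than 50%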;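 also: 0% = DMSO wells and 100% = triacsin C control wells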
SMARCA2 act: increases SMARCA2 function in MMTV reporter cells; 370,000 compounds, 1% hits; activation, % at 9.1 µM; MG213 cells, MMTV-luciferase reporter, dexamethasone, overnight; in the data active = activation above about 7.8%;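 also: 0% = vehicle wells and 100% = reference activator wells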
SR-BI DiI inh: blocks mouse SR-BI lipid uptake from DiI-HDL; Q61009; ldlA[mSR-BI] CHO cells, DiI-HDL uptake fluorescence, 3 h; inhibition, % at 12.5 µM; 320,000 compounds, 0.96% hits;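 active = mean replicate inhibition of at least 70% and a set share of replicates each scoring 70 or more; inconclusive = meets just one of the two criteria; inactive = fails both criteria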;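 also: 0% = median of neutral control wells and 100% = median of positive control wells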
Target sequence (Q61009 whole entry, looked up): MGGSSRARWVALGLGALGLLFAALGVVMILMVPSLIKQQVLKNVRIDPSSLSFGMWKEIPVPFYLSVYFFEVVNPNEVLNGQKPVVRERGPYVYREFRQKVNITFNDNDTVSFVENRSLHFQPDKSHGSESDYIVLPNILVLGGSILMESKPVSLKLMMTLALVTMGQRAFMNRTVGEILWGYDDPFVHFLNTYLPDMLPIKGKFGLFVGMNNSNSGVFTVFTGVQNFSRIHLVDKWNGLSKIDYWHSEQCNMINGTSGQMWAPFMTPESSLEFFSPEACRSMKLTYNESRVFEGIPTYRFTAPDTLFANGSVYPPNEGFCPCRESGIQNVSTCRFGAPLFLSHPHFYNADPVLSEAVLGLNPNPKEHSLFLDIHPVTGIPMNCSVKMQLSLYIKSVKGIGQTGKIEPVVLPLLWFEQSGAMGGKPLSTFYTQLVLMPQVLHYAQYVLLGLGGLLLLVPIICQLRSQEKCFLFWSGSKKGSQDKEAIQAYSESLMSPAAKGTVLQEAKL
DiI quench: DiI fluorescence quenching in cell-free counter-screen; 470 compounds, 20% hits; AID 540326; cell-free DiI-HDL fluorescence quenching, 30 min; AC50, µM (doses to about 35 µM), for the others: at the highest dose activity change, negative = quenching; shares compounds with SR-BI DiI inh;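 active = quenching, a falling signal, with AC50 below a set limit tied to the top valid dose, actives reach about 32 µM in these data; inconclusive = no clear call, values can overlap the other calls; inactive = rising signal, and the rest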
* marks the source's active call; other numbers are inactive results; u = inconclusive; x = no result given.

SMILES	SR-BI uptake up	Vif imaging	H9c2 TAG inh	SMARCA2 act	SR-BI DiI inh	DiI quench
CNc1cnn(-c2ccc(C)cc2)c(=O)c1Sc1ccc(C)cc1	-70	5	6	0	70*	1%
CC(=O)Nc1nc(-c2ccccc2)nc(-c2ccccc2OC(C)=O)n1	-75	3	x	-1	u	4%
O=C1NCCOC(=O)[C@H](Cc2ccc(F)cc2)C/C=C\C[C@@H]1CC(=O)N(CCO)Cc1ccccc1	9	-10	-10	-2	-9	-3%
COc1ccccc1C(=O)Nc1cc2ccccc2oc1=O	1	16	17	x	-1	x
CC(C)(C)N(Cc1ccccc1)C(=O)COC(=O)CN1C(=O)NC2(CCCC2)C1=O	-76	x	-12	-3	76*	2%
Oc1csc(Cc2nc(-c3ccc4ccccc4c3)cs2)n1	-70	-17	16	6	u	16µM*
COc1ccccc1N1CCN(c2nc3ccccc3nc2C(C#N)C(=O)OC(C)C)CC1 (stereo not given)	-49	-11	21	-1	49	x
COc1ccc(Cl)cc1NC(=O)CSc1nnc(C2CC2)n1C	2	-1	x	-1	-2	x
Cc1ccc(NC(=O)CSc2nnc([C@H](C)NC(=O)OC(C)(C)C)o2)c(C)c1	-73	0	1	4	73*	0%
CCOC(=O)c1ccc(NC(=O)CSc2nnc(-c3cccc(C)c3)n2C)cc1	x	x	x	0	x	x
CN(C)c1ccc(C(=S)N2CCN(c3ccccc3)CC2)cc1	6	11	-10	-5	-6	x
COc1ccc(C(=O)NCc2ncccc2C)cc1OC1CCN(C(C)=O)CC1	-63	-7	14	-2	63	x
COc1ccc(Br)cc1C(=O)Nc1ccc(N2CCN(S(C)(=O)=O)CC2)cc1	x	13	-2	-2	x	x
Clc1ccc(-c2cc(-c3nnc4n3CCCCC4)c3ccccc3n2)cc1	-83	-8	x	-2	83*	1%
CC(=O)c1ccc(N2CCN(C(=O)/C=C/c3ccc(S(=O)(=O)NCc4ccco4)cc3)CC2)cc1	-88	-15	2	-7	88*	-3%
C[C@@H]1COC(=O)[C@H](NC(=O)OCC2c3ccccc3-c3ccccc32)C/C=C\C[C@@H](CC(=O)N[C@@H](CO)Cc2ccccc2)C(=O)N1	-84	-2	-22	1	84*	-5%
COc1ccc2c(c1)-c1c(sn(-c3ccc(OC)c(OC)c3)c1=S)C(C)(C)N2	-108	x	-125	-1	108*	3.1µM*
COc1ccc(OC)c(Nc2ccc(Nc3cc(OC)ccc3OC)nn2)c1	-86	-6	x	-1	86*	5.1µM*
CC(C)C(=O)Nc1sc2c(c1-c1nc3ccccc3[nH]1)CCCC2	-101	2	47	2	101*	21µM*
COc1ccc(N2C(=O)C3C(C2=O)C3(c2ccccc2)c2ccccc2)cc1 (stereo not given)	-22	-11	-2	-6	22	0%
CCN=C1NC(c2ccccc2)C(C(=O)OC)=C(C)N1Cc1ccc(C(F)(F)F)cc1 (stereo not given)	x	x	x	2	x	x
Cc1ccccc1CN1CCCCC(NC(=O)c2cccc(F)c2)C1=O (stereo not given)	x	x	x	-3	x	x
COc1ccc(C2c3sc(=O)[nH]c3SC3C4CCC(C4)C23)cc1OC (stereo not given)	-72	14	8	-1	u	-9%
CCOC(=O)C(=O)Nc1nc(-c2ccc3c(c2)CCN3C(=O)C2CC2)c(C)s1	-56	-6	x	1	56	-11%
O=C(Nc1cccc(S(=O)(=O)N2CCOCC2)c1)C1CCN(S(=O)(=O)c2ccccc2)CC1	-76	1	-4	-5	u	6%
SMILES	SR-BI uptake up	Vif imaging	H9c2 TAG inh	SMARCA2 act	SR-BI DiI inh	DiI quench
COC(=O)C1=C(C)N(Cc2ccccc2C(F)(F)F)C(=NCc2ccc3c(c2)OCO3)NC1c1cccc(C(F)(F)F)c1 (stereo not given)	x	x	x	-2	x	x
COc1ccccc1C(=O)N1CCN(C(=O)[C@H]2O[C@@H](n3cnc(C(N)=O)n3)[C@H](O)[C@@H]2O)CC1	x	x	x	-1	x	x
CC1Cc2ccccc2N1CC(=O)Nc1ccc(N2CCOCC2)cc1 (stereo not given)	-83	4	x	-2	83*	-19%
CC(C)c1nnc(NC(=O)CCC(=O)N2CCN(C3c4ccccc4-c4ccccc43)CC2)s1	-73	-7	x	-4	u	-3%
CC(=O)c1cc(C#N)c(SCc2ccccc2C#N)nc1C	-75	6	2	1	75*	-1%
CC(C)=CCc1c2c(c3occ(-c4ccc(O)c(O)c4)c(=O)c3c1O)C=CC(C)(C)O2	-131	7	102	-1	131*	0.81µM*
COc1cc(/C=C/C(=O)OCC(=O)c2ccc[nH]2)cc(OC)c1OC	-74	0	0	-2	u	-2%
CC(=O)c1cc(-c2ccccc2)n(CC(=O)NCc2ccc(Cl)cc2)c1C	x	x	x	-4	x	x
CCOc1ccc2c(c1)-c1c(ssc1=S)C(C)(C)N2C(=O)c1ccco1	-74	4	x	2	74*	31µM*
COc1ccc(-c2[nH]c(-c3ccc(F)cc3)nc2SCC(=O)NC2CCCC2)cc1	-78	x	18	2	78*	26µM*
O=C(C1CC1)n1ccc2ccc(-c3ccc4ccn(Cc5ccccc5)c4c3)cc21	x	x	x	-2	x	x
CC(=O)NC(c1cccc([N+](=O)[O-])c1)c1ccc2cccnc2c1O (stereo not given)	9	-3	x	-4	-9	x
COc1cc(/C=N/NC(N)=S)ccc1OCc1ccc(C)cc1	-66	0	26	-2	66	x
Cc1c(C(=O)Nc2ccc(Cl)cc2)c2ccccn2c1CCc1ccncc1	-97	-11	x	1	97*	32µM*
CCCCN(C)C(=O)Cn1nc(Cc2ccncc2)c2ccccc2c1=O	3	-1	x	0	-3	x
COc1ccccc1C(=O)N1CCN(C(=O)[C@@H](Cc2ccccc2)NC(=O)[C@H]2O[C@@H](n3ccc(N)nc3=O)[C@H](O)[C@@H]2O)CC1	x	x	x	-1	x	x
CCCCS(=O)(=O)N1CCN(C(=O)C(=O)c2cccc(C(F)(F)F)c2)CC1	x	x	x	3	x	x
CN(C)C(=O)c1ccc(-n2nc(C(F)(F)F)c3c2CCCC3)cc1	-83	-3	1	-2	83*	-5%
CCOc1ccccc1NC(=O)N1C2CCCC1CC(NC(=O)C1CC1)C2 (stereo not given)	-7	6	-13	-3	7	0%
Cc1ccc(C)c(NC(=O)c2ccc3c(c2)N(Cc2ccc(F)cc2)C(=O)CS3=O)c1 (stereo not given)	7	21	5	1	-7	-3%
COC(=O)c1ccc(Cn2ccc3ccc(-c4ccc5ccn(C(=O)c6ccccc6)c5c4)cc32)cc1	x	x	x	-1	x	x
CC(C)(C)c1ccc(S(=O)(=O)N2CCCC(C(=O)NCc3ccco3)C2)cc1 (stereo not given)	x	x	x	-4	x	x

Screening results as filed in PubChem BioAssay.
